Screens from PubChem.
Wee1 degr inh = inhibitors of human Wee1 degradation | reporter increase, % at 5 µM | actives 1.2% (n = 220,000) | P30291 | HeLa Luc-Wee1K328M stability, luciferase luminescence; 100% = proteasome inhibitor MG132 effect;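 active means activation above the mean of all tested compounds plus 3 SD, set per screening run, cut at about 8.8% in these data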;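 further: cells exposed to compound for 20 h before luminescence read; 0% = DMSO alone and 100% = MG132 at 30 µM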
Runt-CBFb FRET = blocks binding of human RUNX1 Runt domain to CBFb; Q01196+Q13951; Cerulean-Runt/Venus-CBFb FRET ratio 530/480, 1 h; inhibition, % at 20 µM; actives 0.46% (n = 220,000);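 active means inhibition over about 50% at 20 µM in the single-dose screen, limit read from the data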;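 further: 0% = DMSO wells and 100% = excess unlabeled CBFb competitor control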
Target sequence (Q01196 whole entry, looked up, the tested form may be a part): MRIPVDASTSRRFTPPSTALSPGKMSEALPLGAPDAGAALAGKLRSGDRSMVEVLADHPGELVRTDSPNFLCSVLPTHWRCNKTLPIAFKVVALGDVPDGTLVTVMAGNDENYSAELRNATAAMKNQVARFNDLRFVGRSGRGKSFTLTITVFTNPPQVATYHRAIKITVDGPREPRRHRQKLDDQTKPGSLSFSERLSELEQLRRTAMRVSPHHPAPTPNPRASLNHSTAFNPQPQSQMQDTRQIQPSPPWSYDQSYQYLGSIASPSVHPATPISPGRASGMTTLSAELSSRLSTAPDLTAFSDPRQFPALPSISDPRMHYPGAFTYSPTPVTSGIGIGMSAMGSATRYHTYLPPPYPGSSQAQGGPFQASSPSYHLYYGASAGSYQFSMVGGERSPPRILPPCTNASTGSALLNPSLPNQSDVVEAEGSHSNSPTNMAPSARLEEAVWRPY
Target sequence (Q13951 whole entry, looked up, the tested form may be a part): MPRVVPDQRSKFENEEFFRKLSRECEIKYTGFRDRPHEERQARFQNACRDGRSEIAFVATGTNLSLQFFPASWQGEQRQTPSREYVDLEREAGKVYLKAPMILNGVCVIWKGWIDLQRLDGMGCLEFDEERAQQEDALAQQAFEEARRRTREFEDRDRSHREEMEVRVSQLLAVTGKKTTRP
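Assay system: Cerulean-Runt domain fusion protein, energy donor; Signal: fluorescence energy transfer, 422 nm excitation, 530/480 nm emission; Timing: 1 h compound exposure, room temperature; Control set: unlabeled CBFb; Medium: Tris buffer pH 7.5 with salts and BSA; Compound: single test concentration of 20 µM, 1% DMSO final; Probe or stimulus: Venus-CBFb 100 nM.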
Runt-SMMHC FRET = Runt domain-CBFb-SMMHC interaction inhibition. Q01196+Q13951. Cerulean-Runt/Venus-CBFb-SMMHC FRET ratio 530/480, 1 h. inhibition, % at 20 µM. actives 0.74% (n = 220,000);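 active means mean inhibition across duplicate retests at 20 µM reaching about 50%, limit read from the data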;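 further: 0% = DMSO wells and 100% = wells with excess untagged CBFb-SMMHC; inhibitors lower the FRET ratio by blocking Runt binding to CBFb-SMMHC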
RanGTP-Imp inh = disruptors of Ran-importin-beta complex formation – biochemical, FRET, CFP-Ran, YFP-importin-beta, homogeneous, primary screen; actives 1.1% (n = 300,000); inhibition, % (no concentration beside the values); cell-free CFP-Ran/YFP-importin-beta FRET ratio; AID 2216;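 active means more than half of the replicate wells show a fall in the fluorescence ratio signal beyond about 16%, limit read from the data, passing the limit was not always enough; inconclusive means exactly half of the replicate wells pass the set limit; inactive means fewer than half of replicates pass the limit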;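 further: 0% = DMSO wells and 100% = Ran loaded with GDP instead of GTP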
AI-2 QS modul = modulates the Vibrio harveyi AI-2 quorum sensing system; AID 2094; actives 0.4% (n = 300,000); activity change, % at 7.5 µM; Vibrio harveyi JMH597 AI-2 luminescence/OD600 ratio, 9 h; stronger effect = lower value; strain lacks LuxN and CqsS sensors; 0 = neutral-control median; in the data active means activity change below about -75%, passing the limit was not always enough; inconclusive means no clear call, values can overlap the other calls;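 further: luminescence divided by OD600 gain over 9 h not by final OD600 alone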
proKLK7 act = proKLK7 (human) activation, primary screen; P49862; purified proKLK7, EDANS-DABCYL substrate fluorescence; 100% is mature enzyme control, 0% vehicle; activation, % at 7 µM; actives 0.9% (n = 370,000); AID 652039;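 active means activation above the mean of all tested compounds plus 3 SD, computed per campaign excluding outliers beyond control limits, cut at about 13% in these data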
proKLK7 act conf = confirmation of human kallikrein-7 zymogen activators. shares compounds with proKLK7 act. purified proKLK7, EDANS-DABCYL substrate fluorescence; scaled: vehicle 0, mature enzyme 100. activation, % at 7 µM. actives 68% (n = 3,200). AID 686949;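 active means activation, as change over the incubation, above the mean of all tested compounds plus 3 SD, cut at about 13% in these data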
EDANS-DABCYL int = optically interferes with EDANS-DABCYL signal, flagging KLK7 hits. shares compounds with proKLK7 act. actives 80% (n = 3,200). activation, % at 7 µM. EDANS-DABCYL substrate fluorescence interference, no enzyme, 4 h; solvent 0%, active enzyme control 100%;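 active means activation above the all-compound mean plus 3 SD, ignoring values outside control-based bounds, cut at about 4.8% in these data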;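 further: value is the 4 h activation minus the activation read at time zero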
An asterisk follows results filed as active. Most compounds without a hit are left out; they make up all but 2.9% or so of the library.

Screening COCCNC(=O)CN1C(=O)NC(c2ccccc2)(c2ccccc2)C1=O returned RanGTP-Imp inh 3.6, AI-2 QS modul -7.4 and proKLK7 act -0.2.
Screening CC1CN(Cc2c(O)ccc3c(=O)c(-c4ccccc4Cl)coc23)CC(C)O1 (configuration not stated) returned RanGTP-Imp inh 1.1, AI-2 QS modul 26.9, proKLK7 act 89.7*, proKLK7 act conf 26.1* and EDANS-DABCYL int 29.6*.
For COc1ccc2cc(C(=O)C3CCCN(Cc4cccc(C)n4)C3)ccc2c1 (configuration not stated) the results were Wee1 degr inh -0.1, Runt-CBFb FRET -3.3, Runt-SMMHC FRET 0.6, RanGTP-Imp inh -5.6, AI-2 QS modul 17.4, proKLK7 act 45.3*, proKLK7 act conf -18.5 and EDANS-DABCYL int -19.6.
C=CCNc1nc(C(=O)OC(C)C(=O)c2ccc(C)cc2)cs1 (configuration not stated) was read as proKLK7 act -0.1.
COC(=O)c1ccccc1-c1c2ccc(=N)cc-2oc2cc(N)ccc12 was read as proKLK7 act 101*, proKLK7 act conf 65* and EDANS-DABCYL int 86*.
Cc1[nH]c2ccccc2c1CC(=O)Nc1ccc(Nc2cccnc2)c(-c2ccc(Oc3ccccc3)cc2)c1 was read as proKLK7 act -2.5.
Screening O=C(NN=Cc1cccc(OCc2ccccc2)c1)c1cc(-c2ccc(Cl)cc2)n[nH]1 returned proKLK7 act 2.1.
Screening COc1cccc(-c2nc3ccccc3s2)c1O returned Wee1 degr inh 7.9, Runt-CBFb FRET 22.9, Runt-SMMHC FRET 46.4, RanGTP-Imp inh -0.4, AI-2 QS modul 17.0, proKLK7 act 25.4*, proKLK7 act conf -3.2 and EDANS-DABCYL int -3.6.
For O=S(=O)(c1ccc(Oc2ccccc2)cc1)N1CCOCC1 the results were Wee1 degr inh -0.2, Runt-CBFb FRET 0.7, Runt-SMMHC FRET 1.1, RanGTP-Imp inh -2.0, AI-2 QS modul 5.9 and proKLK7 act 0.6.
Screening COc1cc(C(=O)Nc2cc(-c3cn4cccnc4n3)ccc2C)cc(OC)c1OC returned Wee1 degr inh 4.2, Runt-CBFb FRET -0.9, Runt-SMMHC FRET 2.6, RanGTP-Imp inh 1.1, AI-2 QS modul 3.9, proKLK7 act 47.3*, proKLK7 act conf -11.8 and EDANS-DABCYL int -19.7.
`O=C(OCC(=O)N1CCN(C(=O)c2ccco2)CC1)c1ccccc1NCCO` gave RanGTP-Imp inh inconclusive, AI-2 QS modul 30.3, proKLK7 act 21.5*, proKLK7 act conf 30.6* and EDANS-DABCYL int 31.3*.
For Nc1ccc2nc(-c3cccc(-c4nc5ccc(N)cc5[nH]4)c3)[nH]c2c1 the results were RanGTP-Imp inh 9.3, AI-2 QS modul 10.3 and proKLK7 act -0.3.
CN(C)c1ccc2c(=O)cc[nH]c2c1 was read as proKLK7 act 79.6*, proKLK7 act conf 72.4* and EDANS-DABCYL int 73.5*.
For CC1CC(=O)C2=C(C1)Nc1nc3ccccc3n1C2c1cccnc1 (configuration not stated) the results were Wee1 degr inh -1.7, Runt-CBFb FRET 6.5, Runt-SMMHC FRET 14.1, RanGTP-Imp inh 1.3, AI-2 QS modul 5.0, proKLK7 act 76.2*, proKLK7 act conf 64.2* and EDANS-DABCYL int 71.5*.
`COc1ccc(C)cc1S(=O)(=O)Nc1cccc(-c2cn3cccnc3n2)c1` gave RanGTP-Imp inh inconclusive, proKLK7 act 18.0*, proKLK7 act conf -18.0 and EDANS-DABCYL int -25.3.
Cn1c(C(=O)NCc2ccccn2)cc2c(=O)n3ccccc3nc21 was read as Wee1 degr inh -0.8, Runt-CBFb FRET 27.1, Runt-SMMHC FRET 96.6*, RanGTP-Imp inh 9.1, AI-2 QS modul 29.8, proKLK7 act 52.5*, proKLK7 act conf 66.3* and EDANS-DABCYL int 67.5*.
For Cc1ccc(CC(=O)Nc2ccc(S(=O)(=O)Nc3nccc(C)n3)cc2)cc1 the results were RanGTP-Imp inh inconclusive, AI-2 QS modul 5.8 and proKLK7 act 0.3.
For O=C(COC(=O)c1ccc([N+](=O)[O-])cc1Cl)Nc1cccnc1Cl the results were RanGTP-Imp inh 2.1, AI-2 QS modul 1.2 and proKLK7 act 0.1.
`COC(=O)[C@H]1Cc2c([nH]c3ccccc23)[C@H](c2ccccc2)N1` gave RanGTP-Imp inh 1.0, AI-2 QS modul -0.1 and proKLK7 act -0.2.
`CCC(CC(C)(C)O)C(=O)NNC(=S)Nc1ccccc1` (configuration not stated) gave Wee1 degr inh 2.8, Runt-CBFb FRET 5.5, Runt-SMMHC FRET 0.7, RanGTP-Imp inh inconclusive, AI-2 QS modul 8.5 and proKLK7 act 0.7.
Screening Nc1ccc2nc(-c3ccc(Cl)cc3)[nH]c2c1 returned Runt-CBFb FRET 4.9, Runt-SMMHC FRET -4.1, RanGTP-Imp inh 6.1, AI-2 QS modul 14.7, proKLK7 act 66.3*, proKLK7 act conf 64.3* and EDANS-DABCYL int 65.9*.
Cc1ccc(C2C3=C(CC(C)(C)CC3=O)Nc3onc(C)c32)cc1 (configuration not stated) was read as Wee1 degr inh 0.4, Runt-CBFb FRET 2.1, Runt-SMMHC FRET 5.8, RanGTP-Imp inh -3.5, AI-2 QS modul 4.6, proKLK7 act 14.7*, proKLK7 act conf -3.0 and EDANS-DABCYL int -7.7.
CCN1CCCC1Cn1cnc2c([nH]c3ccc(C)cc32)c1=O (configuration not stated) was read as Wee1 degr inh -0.3, Runt-CBFb FRET 1.5, Runt-SMMHC FRET 5.4, RanGTP-Imp inh 0.5, AI-2 QS modul 10.3, proKLK7 act 16.1*, proKLK7 act conf 4.8 and EDANS-DABCYL int 5.0*.
For CCc1cc(=O)oc2c3c(cc(OCC(=O)NCc4ccco4)c12)OC(C)(C)CC3 the results were RanGTP-Imp inh 2.6 and AI-2 QS modul 6.2.
`COc1ccc(-c2cc(C(=O)OC3CCOC3=O)c3ccccc3n2)cc1` (configuration not stated) gave Wee1 degr inh -2.3, Runt-CBFb FRET -0.1, Runt-SMMHC FRET 0.4, RanGTP-Imp inh 1.3, AI-2 QS modul 0.8, proKLK7 act 97.0*, proKLK7 act conf 8.9 and EDANS-DABCYL int 11.7*.
